Screening results deposited in PubChem BioAssay by SRMLSC.
In the library only some 6.6% were active in any assay of this set; here they are far more common.
Her2 expr inh – lowers expression of human Her2 kinase; 65,000 compounds, 0.69% hits; HER2 level % of control, % at 10 µM; P04626; SKBR-3 HER2 protein level, AlphaScreen, 18-24 h; stronger effect = lower value;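 active means HER2 level under 5% of the carrier-only control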;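 further: 100% = DMSO carrier and 0% = 500 nM PU-H71 HSP90 inhibitor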
PostGolgi ctrl – inhibits growth of the yeast control strain | efflux-deficient yeast background strain, growth absorbance A615, 16 h | inhibition, % at 10 µM | 98,000 compounds, 5% hits
PostGolgi yeast – growth inhibition of a yeast mutant, post-Golgi transport screen | 98,000 compounds, 0.9% hits | post-Golgi transport phenotypic cell assay | inhibition, % at 10 µM;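 further: yeast cells grown in 1536-well plates; yeast grown about 18 h at 30C before absorbance read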
Ecoli tolC – E. coli tolC mutant growth inhibition; E. coli BW25113 tolC mutant growth, OD615; growth inhibition, % at 10 µM (by protocol); 65,000 compounds, 2.2% hits;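 active means growth inhibition at or above a cutoff equal to the mean over every tested compound plus 3 SD, cut at about 60% in these data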;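 further: growth measured after 20 h incubation at 37 °C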
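Test system: tolC-deleted E. coli BW25113 | Medium: LB with kanamycin 50 µg/mL | Compound dosing: Single concentration, 10 µM final per compound | Schedule: 37 °C, 20 h exposure | Measured by: OD at 615 nm | Evaluation: Percent growth inhibition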
Ecoli WT expand – growth inhibitors of E. coli BW25113 wild type; OD600 absorbance; growth inhibition, % at 100 µM; 98,000 compounds, 0.15% hits; AID 710;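 active means growth inhibition above about 50% at one test dose, limit read from the data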;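 further: growth measured after 20 h incubation at 37 °C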
* hit, by the source's call; · = no result given. Unless noted, no stated cut-off is given here; in the data, active means inhibition above about 30%; inactive means the rest.

SMILES	Her2 expr inh	PostGolgi ctrl	PostGolgi yeast	Ecoli tolC	Ecoli WT expand
O=C(N/N=C/c1ccccc1F)c1csc2c1CCCC2	·	13	-5	·	2
COCCNC(=O)CSc1nc2cc(OC)c(OC)cc2c(=O)n1Cc1ccc(OC)cc1	97	46*	5	-15	-3
CCCCn1c(N)c(N(CCC(C)C)C(=O)CSc2nnc(C)s2)c(=O)[nH]c1=O	94	10	-4	-18	-1
Cc1ccc(Cl)cc1N1CCN(Cc2nc3c(c(=O)[nH]c(=O)n3C)n2Cc2ccccc2F)CC1	3.2*	·	·	40	·
Cc1csc(Sc2ccc([N+](=O)[O-])cc2C(=O)OCC(=O)NC(=O)NC(C)(C)C)n1	·	7	2	·	-4
CS(=O)(=O)N1CCN(c2ccccc2NC(=O)c2ccc(Br)o2)CC1	·	42*	3	·	-5
CCCCN(C)C(=O)CS(=O)(=O)Cc1nc(-c2cccc(OC)c2)oc1C	74	1	3	3	4
CC(Cc1cccs1)NC(=O)Nc1ccc(Cl)cc1 (configuration not stated)	·	12	16	·	10
O=C(CC1(O)C(=O)Nc2ccccc21)c1ccc(-n2cccc2)cc1 (configuration not stated)	40	31*	-4	-2	7
Cc1cccc(NC(=O)C2NC(=O)CC2c2ccccc2)c1C (configuration not stated)	·	11	-8	·	0
COc1ccc(CCNC(=O)c2nnn(-c3ccc4c(c3)OCCO4)c2N)cc1OC	100	6	-7	15	-8
O=C(Oc1c(Cl)cc(Cl)c2ccccc12)N1CCCC1	·	32*	3	·	28
Cc1noc(C)c1C(=O)N1CCCc2ccccc21	·	5	5	·	-6
COc1ccc(Cn2nnc3c(=O)[nH]c(C(=O)NCCc4ccc(F)cc4)nc32)cc1OC	73	31*	1	21	-11
CCOc1ccc(C(Nc2ccc(C)cc2)P2(=O)OCCC(C)O2)cc1 (configuration not stated)	·	28	-8	·	2
O=C1CC(C(=O)Nc2nccs2)C(c2ccccc2)O1 (configuration not stated)	44	·	·	-4	·
Cc1ccc(-c2noc(CN(C(=O)c3cccc(Br)c3)C(C)C)n2)cc1	·	27	5	78*	0
Clc1ccc(-c2nn3cnnc3s2)c(Cl)c1	112	11	5	12	1
Cc1cc(NC(=O)COC(=O)CCC(=O)c2ccc(F)cc2)no1	98	5	-1	-2	-2
C=CCn1cc(/C=N\NC(=O)c2cc3c(ccc4ccccc43)o2)c2ccccc21	·	35*	0	·	-18
C=CCn1c(SCC(=O)Nc2c(C)cccc2C)nnc1-c1cnccn1	105	1	-1	-5	-2
CCCCN1C(=O)/C(=C2\SC(N3CCCCC3)=NC2=O)c2ccccc21	34	40*	0	29	-8
CC(C)Cc1nc(NCCN2CCOCC2)c(C#N)c2c1COC(C)(C)C2	90	100*	51*	13	13
Cc1cc(=O)[nH]c(-n2nc(C)cc2C)n1	70	-6	-3	75*	57*
COc1ccc(S(=O)(=O)NCC(=O)N(CC(=O)NCC2CCCO2)c2c(C)cccc2C)cc1 (configuration not stated)	109	10	3	·	-1
SMILES	Her2 expr inh	PostGolgi ctrl	PostGolgi yeast	Ecoli tolC	Ecoli WT expand
COc1ccc(N(CC(=O)Nc2cccc(SC)c2)S(C)(=O)=O)cc1	100	7	0	4	1
CC(C)(C)c1ccc(-c2nnc3sc(-c4ccccn4)nn23)cc1	89	35*	-3	15	-22
Cc1cc(C)cc(OC(=O)CS(=O)c2ccc(C(F)(F)F)cc2[N+](=O)[O-])c1 (configuration not stated)	·	35*	13	·	3
CCOc1ccc(-n2cnnn2)cc1S(=O)(=O)Nc1c(C)cccc1C	68	42*	-1	4	4
N#CCCN1CCN(C(=S)c2ccc(-c3ccc(Cl)c(Cl)c3)o2)CC1	95	33*	8	55	-33
Cc1cc(NCc2ccccc2)nc(-c2ccccc2O)n1	95	57*	-11	6	-17
O=C(Nc1nccs1)c1ccc(S(=O)(=O)NCC2CCCCC2)cc1	67	41*	18	-1	0
CC1CCN(S(=O)(=O)c2ccc(NC(=O)Cc3ccccc3)cc2)CC1	·	39*	-6	·	-11
COc1ccc(S(=O)(=O)Cc2ccccc2)cc1N	81	7	-7	-8	-7
COC(=O)C1=C(C)NC2=C(C(=O)CCC2)C1c1coc2ccccc2c1=O (configuration not stated)	96	-8	2	-1	5
CC1(C)CC(=O)C(C=NCC2CCN(C(=O)Nc3ccc(Cl)c(Cl)c3)CC2)=C(O)C1	·	38*	11	·	-8
Cc1cc(NC(=O)CSc2nccn2-c2ccc(Cl)cc2)no1	96	9	3	9	-2
